Published values from different studies.
Compare with care: the assays were run in different laboratories.
Effect on: metabolic stability
Host: human

Structure (SMILES)	system	conditions	measurement	value
C[C@]12CC[C@H]3[C@@H](CCC4=CC(=O)CC[C@@]43C)[C@@H]1CC[C@@H]2O	liver microsomes	pH 7.4	scaled CLint	125 mL/min/kg
O=c1[nH]c2ccccc2n1C1CCN(CCCC(c2ccc(F)cc2)c2ccc(F)cc2)CC1	liver microsomes	100 ng/mL	microsomal CLint	3.4 µL/min/mg
CC(C)CC(=O)OC[C@H]1O[C@@](C#N)(c2ccc3c(N)ncnn23)[C@H](O)[C@@H]1O	hepatocytes	–	hepatocyte CLint	> 318 µL/min/10⁶ cells
NCCOCC(=O)N1CCCC(C(=O)NCc2nc(-c3ccc(-c4ccc(F)cc4)cc3)cs2)C1 (stereo not shown)	liver microsomes	–	scaled CLint	< 4.3 mL/min/kg
Cc1[nH]c(C)c(S(=O)(=O)Nc2ccc(S(F)(F)(F)(F)F)c(Cl)c2)c1C(=O)N1CCC(F)(F)C1	liver microsomes	–	microsomal CLint	53.1 µL/min/mg
CC1(C)NC(=O)N(c2ccc(F)c(C(F)(F)F)c2F)C1=O	liver microsomes	–	microsomal CLint	< 7 µL/min/mg
O=C1CCC(N2Cc3c(ccc4c3OCC43CCN(Cc4ccccc4)CC3)C2=O)C(=O)N1 (stereo not shown)	liver microsomes	1 µM	scaled CLint	20.9 mL/min/kg
Cc1[nH]c(C)c(S(=O)(=O)Nc2ccc(S(F)(F)(F)(F)F)cc2)c1C(=O)N1CCC(F)(F)C1	liver microsomes	–	microsomal CLint	26 µL/min/mg
C[C@]12CC[C@H]3[C@@H](CCC4=CC(=O)CC[C@@]43C)[C@@H]1CC[C@@H]2O	liver microsomes	–	microsomal CLint	63.9 µL/min/mg
CC1(C)NC(=O)N(c2cc(Cl)c(F)c(C(F)(F)F)c2)C1=O	liver microsomes	–	microsomal CLint	< 7 µL/min/mg
